Screening data deposited in PubChem BioAssay by The Scripps Research Institute Molecular Screening Center.
V1R ag counter = activates human V1a receptor in oxytocin agonist counter-screen | P37288 | CHO-V1R cells, Fluo-8 calcium fluorescence, agonist mode; 0% DMSO, 100% 3 nM vasopressin | activation, % at 3 µM | actives 0.25% (n = 320,000) | AID 2797;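 active = activation above the mean activation of all tested compounds plus 3 SD, per screening run, cut at about 20% in these data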;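 note: signal is peak over basal fluorescence ratio across a 100 second FLIPR read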
Target sequence (P37288 whole entry, looked up): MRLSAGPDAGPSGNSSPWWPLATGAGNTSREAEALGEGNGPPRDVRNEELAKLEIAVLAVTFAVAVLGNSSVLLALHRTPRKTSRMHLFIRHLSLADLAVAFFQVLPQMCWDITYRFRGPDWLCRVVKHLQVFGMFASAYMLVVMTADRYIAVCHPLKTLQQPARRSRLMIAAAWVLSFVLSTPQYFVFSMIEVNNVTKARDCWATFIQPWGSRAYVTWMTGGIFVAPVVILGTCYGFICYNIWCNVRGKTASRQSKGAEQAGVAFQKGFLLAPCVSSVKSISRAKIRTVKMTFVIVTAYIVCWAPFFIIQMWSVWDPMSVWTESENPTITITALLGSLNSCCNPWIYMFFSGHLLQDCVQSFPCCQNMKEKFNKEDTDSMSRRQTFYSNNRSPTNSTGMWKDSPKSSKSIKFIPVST
OXTR potentiate = potentiates the human oxytocin receptor response; activation, % at 3 µM; actives 0.061% (n = 320,000); P30559; CHO-OTR cells, Fluo-8 calcium fluorescence, potentiator mode; 0% = oxytocin EC15, 100% = EC100;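 active = activation above that plate's cutoff, the mean activation of tested compounds plus 3 SD, cut at about 6.6% in these data, passing the limit was not always enough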
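test system = CHO-OTR cells, human receptor | compound = single-point 3.0 µM | schedule = 6 min compound pre-incubation at room temperature, 100 s kinetic read | signal = Fluo-8 no-wash calcium dye fluorescence, excitation 470-495 nm, emission 515-575 nm | repeats = single well per compound, singlicate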
OXTR agonist = agonists of human oxytocin receptor; P30559; CHO-OTR cells, Fluo-8 calcium fluorescence; normalized: DMSO 0%, oxytocin 100%; activation, % at 3 µM; actives 0.32% (n = 320,000);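 active = activation above the mean of all tested compounds plus 3 SD, cutoff set per screening run, cut at about 20% in these data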;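 note: peak over basal fluorescence ratio from a 100 s FLIPR kinetic read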
TAAR1 agonist = human TAAR1 agonism. Q96RJ0. CHO RD-HGA16 TAAR1, Fluo-8 calcium fluorescence; vehicle wells 0%, saturating PEA agonist 100%. activation, % at 3 µM. actives 0.99% (n = 360,000). AID 624467;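 active = activation above the mean activation of all test compounds in the run plus 3 SD, cut at about 38% in these data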
Target sequence (Q96RJ0 whole entry, looked up): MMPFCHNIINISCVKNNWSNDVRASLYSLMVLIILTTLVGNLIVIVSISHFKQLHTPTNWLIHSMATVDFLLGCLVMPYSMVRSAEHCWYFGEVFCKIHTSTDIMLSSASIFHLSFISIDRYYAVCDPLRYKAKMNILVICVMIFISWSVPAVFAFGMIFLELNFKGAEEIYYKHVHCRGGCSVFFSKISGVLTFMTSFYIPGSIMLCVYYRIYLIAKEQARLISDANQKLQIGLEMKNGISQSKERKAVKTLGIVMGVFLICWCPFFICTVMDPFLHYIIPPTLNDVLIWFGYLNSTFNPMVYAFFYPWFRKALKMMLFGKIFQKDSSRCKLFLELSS
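System: CHO-derived RD-HGA16 cells with stable Gα16 and human TAAR1. Times: 17-24 h plating, Fluo-8 75 min 37 °C, 30 min RT. Measured by: calcium-sensitive Fluo-8 signal, excitation 470-495, emission 515-575 nm. Read-out basis: % activation relative to PEA EC100 response. Control set: DMSO and PEA EC100. Repeats: no replicates (n 1).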
TAAR1 antagonist = antagonists of human TAAR1 | inhibition, % at 3 µM | actives 1.5% (n = 360,000) | CHO RD-HGA16 TAAR1, Fluo-8 calcium fluorescence, antagonist | Q96RJ0;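 active = inhibition above a per-plate cutoff, the mean inhibition of test compounds on that plate plus 3 SD, cut at about 49% in these data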
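Assay system: CHO-derived RD-HGA16 cells stably expressing human TAAR1 plus Gα16. Timing: 140 s kinetic read after compound, 140 s after agonist. Technique: kinetic Fluo-8 calcium fluorescence measurement. Measure: % inhibition of agonist calcium response.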
Each line names hits and unclear results; the compound was inactive in the other large screens. Compounds with a hit are over-represented: about 2.3% of the library has one in this group of screens.

COC(=O)[C@]12CCCCC=C1N(Cc1ccc3c(c1)OCO3)C(=O)[C@H](CC(=O)N1CCCC1)C2	TAAR1 antagonist 53.6 (no result: V1R ag counter, OXTR potentiate, OXTR agonist)
COc1ccc(CCNC(=O)c2ccc3nc4cc(Cl)ccc4c(=O)n3c2)cc1OC	none
CCN=C(NCC)SC1CC(=O)N(c2ccccc2)C1=O (centres undefined)	TAAR1 antagonist 50.7
O=C(C1CCN(c2ncnc3c2nc2n3CCCCC2)CC1)N1CCN(c2cccc(Cl)c2)CC1	TAAR1 antagonist 63
COc1ccc(C(=O)Nc2ccc(-c3ccc(C)o3)cc2)cc1S(=O)(=O)N1CCOCC1	TAAR1 antagonist 68
Cc1cc(C)c(OCC(=O)Nc2nc3ccccc3[nH]2)c(C)c1	TAAR1 agonist 42, TAAR1 antagonist 49
CNc1nc(NCC2CCCCC2)c2sccc2n1	TAAR1 agonist 49 (no result: V1R ag counter, OXTR potentiate, OXTR agonist)
COc1cc(C2SCC(=O)N2c2c(C)n(C)n(-c3ccccc3)c2=O)ccc1O (centres undefined)	none
CC1(Oc2cccc(F)c2)CCN(Cc2ccc(-c3ccccn3)cc2)C1 (centres undefined)	none (no result: V1R ag counter, OXTR potentiate, OXTR agonist)
CC1CCCN(c2ccc(C(=O)NCc3ccc4c(c3)OCO4)cc2[N+](=O)[O-])C1 (centres undefined)	none
O=C(NCc1ccc(Cl)cc1)c1ccc(-n2cccn2)nc1	TAAR1 agonist 41
CCOC(=O)Cc1ccc(Nc2nc(NCc3ccccc3)nc3ccsc23)cc1	TAAR1 antagonist 72 (no result: V1R ag counter, OXTR potentiate, OXTR agonist)
Cc1nc2ccc(S(=O)(=O)Nc3cccc(-c4nc5cccnc5s4)c3C)cc2s1	TAAR1 antagonist 59
Cc1ccc(-c2c(C(=O)N/N=C/c3cccs3)nnn2-c2nonc2N)cc1	none (no result: TAAR1 agonist, TAAR1 antagonist)
CC(Oc1ccc(C#N)cc1)C(=O)Nc1ccc(-n2cnnn2)cc1 (centres undefined)	TAAR1 agonist 44 (no result: V1R ag counter, OXTR potentiate, OXTR agonist)
COc1ccc(-c2cc3nc(-c4ccccc4)cc(N4CCC(O)CC4)n3n2)cc1	TAAR1 antagonist 49
Cc1ccccc1CCNC(=O)CCn1ccc2cc(S(=O)(=O)N3CCCC3)ccc21	TAAR1 agonist 44
O=C(NCc1ccccc1Br)c1cccc2c1C(=O)c1ccc(N3CCC(Cc4ccccc4)CC3)cc1S2(=O)=O	none (no result: TAAR1 agonist, TAAR1 antagonist)
O=c1c(-c2ccc(Cl)cc2)[n+]([O-])c2ccccc2n1OCc1ccccn1	none
Cc1ccc(S(=O)(=O)n2nc(OC(=O)c3ccco3)cc2N)cc1	none
O=C(COc1ccc(S(=O)(=O)N2CCCC2)cc1)NCc1cccnc1	none
O=C(NCCCN1CCCCC1)C1CCN(c2ncnc3c2nc2n3CCCCC2)CC1	none
OC1(c2ccc(OC(F)F)cc2)CSC(=Nc2cccnc2)N1Cc1ccco1 (centres undefined)	TAAR1 antagonist 57 (no result: V1R ag counter, OXTR potentiate, OXTR agonist)
O=C(NCc1ccccc1C(F)(F)F)c1cccc2c1C(=O)c1ccc(N3CCOCC3)cc1S2(=O)=O	TAAR1 antagonist 56
N#CC(C#N)=C1C=C2C=C(N3CCCCC3)CCC2CC1 (centres undefined)	V1R ag counter 617, OXTR agonist 921 (no result: TAAR1 agonist, TAAR1 antagonist)
S=C1NCN(CCc2ccccc2)CN1Cc1ccccc1	none
COc1cccc(N2C(=O)CC(Sc3nc(C)cc(C)n3)C2=O)c1 (centres undefined)	none
COc1cccc(-c2cnc3c(NC(C)=O)cc(-c4ccccc4OC)cn23)c1	TAAR1 antagonist 57 (no result: V1R ag counter, OXTR potentiate, OXTR agonist)
Cc1ccc(NC(=O)COc2ccccc2C#N)cc1S(=O)(=O)N1CCCCCC1	TAAR1 antagonist 52
O=C(CN1CCOCC1)Nc1nc(-c2ccc3c(c2)CCN3S(=O)(=O)c2ccccc2)cs1	TAAR1 antagonist 53
O=C(NCc1ccccc1C(F)(F)F)c1cccc2c1C(=O)c1ccc(N3CCC(N4CCCCC4)CC3)cc1S2(=O)=O	none (no result: V1R ag counter, OXTR potentiate, OXTR agonist)
Cc1ccc(SC(C)C(=O)Nc2ccc(S(=O)(=O)N3CCOCC3)cc2)cc1 (centres undefined)	TAAR1 agonist 39
CCN(CC)c1ccc2cc(C=O)c(=O)oc2c1	V1R ag counter 88.0, OXTR agonist 109.8, TAAR1 agonist 73.2
Nc1nc(Nc2ccccc2F)sc1C(=O)c1ccccc1	TAAR1 agonist 48
Oc1nc(Nc2cccc(Cl)c2)sc1/C=C1\C=Nc2ccccc21	TAAR1 antagonist 54
CCO[C@@H]1OC(C(=O)N2CCN(Cc3ccccc3)CC2)=C[C@H](c2ccc(Br)cc2)[C@H]1CCCO	TAAR1 antagonist 48.7
CC(=O)c1c(C)[nH]c(C(=O)COc2cc(C)ccc2C(C)C)c1C	TAAR1 antagonist 72
O=C(CN1CCc2ccccc2C1)Nc1cccc(S(=O)(=O)N2CCCC2)c1	TAAR1 agonist 37.8
Cc1nnc(SCC(=O)N2CCCc3ccccc32)[nH]c1=O	none
COc1cccc(-c2cc(C(=O)Nc3cnn(Cc4ccccc4C)c3)no2)c1	none
CC(C)C(=O)c1c(C(C)C)nn2ccccc12	none
CCOC(=O)c1c(C)[nH]c(C)c1C(=O)COC(=O)c1ccccc1O	none
O=[N+]([O-])c1ccc(S(=O)(=O)Nc2ccncc2)cc1	none
O=C(Nc1cccc(C(=O)Nc2cccc(Br)c2)c1)c1ccccc1	TAAR1 antagonist 62
O=C(COC(=O)c1nc(Cl)ccc1Cl)Nc1ccc2[nH]c(=O)[nH]c2c1	none
Cc1[nH]c2ccccc2c1/C=N/NC(=O)CNC(=O)COc1ccccc1	none
Cc1ccc(C2C(/C=C3/SC(=S)NC3=O)=C(c3cccs3)Oc3ccccc32)cc1 (centres undefined)	TAAR1 antagonist 56
CCN(CC)c1ccc(/C=C(\C#N)c2ccccn2)cc1	none (no result: TAAR1 agonist, TAAR1 antagonist)
CS(=O)(=O)N(CC(=O)N1CCc2ccccc2C1)c1cccc(F)c1	none
CCOC(=O)C1CCN(C(=S)Nc2ccccc2)CC1	none
CC(=O)Nc1ccc(N(C(=O)CNC(=O)c2ccco2)C(C(=O)NCC2CCCO2)c2ccccc2)cc1 (centres undefined)	none
Cc1ccc(CNc2nc3c([nH]2)c(=O)n(C)c(=O)n3C)cc1	none
COc1cccc(N(C(=O)c2ccco2)c2nc(-c3sc(NC(=O)c4ccco4)nc3C)cs2)c1	TAAR1 antagonist 51
O=C(Nc1ccncc1)C1CCN(S(=O)(=O)c2ccc(Cl)c(C(F)(F)F)c2)CC1	TAAR1 agonist 48
CC1CCCC(NC(=O)COC(=O)c2c[nH]c(=O)[nH]c2=O)C1C (centres undefined)	none
COc1ccc(NC(=O)COC(=O)CCCC2=NS(=O)(=O)c3ccccc3N2)cc1	TAAR1 agonist 39.1
O=C(N/N=C/c1ccc[nH]1)c1ccc(COc2cccc3cccnc23)cc1	none
O=C(N/N=C/c1cccc(Oc2ccccc2)c1)c1cccc(Br)c1	TAAR1 antagonist 57
O=C(CN1CCN(c2ccccn2)CC1)Nc1ccccc1Br	none
CC(C)C(=O)NCCCc1ccccc1	none
